ChEMBL document CHEMBL1255567, “Design, synthesis, and structure-activity relationships of novel bicyclic azole-amines as negative allosteric modulators of metabotropic glutamate receptor 5” (J Med Chem, 2010)
Blank lines part the entries; values can stand above or below the molecule they belong to. Activity calls are given as the source filed them. No cut-off for these calls is given here.

Legend:
[1] = target: T1, Metabotropic glutamate receptor 5 (Homo sapiens, UniProt P41594); experiment: Modulation of human recombinant mGluR5 expressed in CHO cells assessed as inhibition of glutamate-induced response at 10 uM; assay type: cell-based
Target sequence in this assay (P41594 21-1212 limits assumed): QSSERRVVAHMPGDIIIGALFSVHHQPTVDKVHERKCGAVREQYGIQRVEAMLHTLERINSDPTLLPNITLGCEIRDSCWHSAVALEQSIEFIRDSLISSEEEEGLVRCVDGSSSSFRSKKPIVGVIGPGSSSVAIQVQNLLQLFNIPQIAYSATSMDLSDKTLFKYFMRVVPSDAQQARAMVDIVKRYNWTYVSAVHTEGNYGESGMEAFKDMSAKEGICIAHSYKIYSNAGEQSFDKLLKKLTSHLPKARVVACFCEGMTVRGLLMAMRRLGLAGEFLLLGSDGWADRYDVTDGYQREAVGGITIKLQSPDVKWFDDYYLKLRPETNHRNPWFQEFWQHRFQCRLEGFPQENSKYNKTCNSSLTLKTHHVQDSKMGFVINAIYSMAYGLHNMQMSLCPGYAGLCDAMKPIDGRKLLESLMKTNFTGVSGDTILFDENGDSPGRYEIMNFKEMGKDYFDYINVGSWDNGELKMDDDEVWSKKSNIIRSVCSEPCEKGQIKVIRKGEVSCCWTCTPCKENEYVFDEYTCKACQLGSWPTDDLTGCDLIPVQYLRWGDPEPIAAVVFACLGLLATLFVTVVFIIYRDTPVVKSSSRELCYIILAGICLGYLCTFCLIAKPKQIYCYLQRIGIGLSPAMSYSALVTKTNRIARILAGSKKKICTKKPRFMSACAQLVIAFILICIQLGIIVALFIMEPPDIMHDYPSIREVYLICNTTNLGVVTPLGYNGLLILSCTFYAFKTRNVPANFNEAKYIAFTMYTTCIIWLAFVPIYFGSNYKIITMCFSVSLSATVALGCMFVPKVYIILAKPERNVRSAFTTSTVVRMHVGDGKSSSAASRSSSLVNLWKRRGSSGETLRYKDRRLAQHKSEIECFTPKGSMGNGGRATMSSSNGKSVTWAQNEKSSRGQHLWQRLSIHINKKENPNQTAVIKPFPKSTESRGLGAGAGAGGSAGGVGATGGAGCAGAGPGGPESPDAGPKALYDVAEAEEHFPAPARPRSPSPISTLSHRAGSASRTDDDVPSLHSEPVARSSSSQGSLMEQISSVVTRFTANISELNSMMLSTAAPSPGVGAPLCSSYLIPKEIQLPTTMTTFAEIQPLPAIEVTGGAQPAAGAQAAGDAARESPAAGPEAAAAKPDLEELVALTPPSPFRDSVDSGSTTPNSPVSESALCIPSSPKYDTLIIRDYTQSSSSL

[2] = target: T1, Metabotropic glutamate receptor 5; experiment: Modulation of human recombinant mGluR5 expressed in CHO cells assessed as inhibition of glutamate-induced response; assay type: cell-based
Procedure, shortened: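 Aequorin cell line with doxycycline-inducible human mGluR5, induced 18 h (600 ng/mL). Cells loaded with coelenterazine-h ≥4 h at room temperature, preincubated with compound ≥3 min, then challenged with glutamate at EC80. Luminescence read on FDSS 6000, normalized to digitonin or 20 μM ATP wells. IC50 from sigmoidal fit; mean of two determinations.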
Target sequence in this assay (P41594 whole entry): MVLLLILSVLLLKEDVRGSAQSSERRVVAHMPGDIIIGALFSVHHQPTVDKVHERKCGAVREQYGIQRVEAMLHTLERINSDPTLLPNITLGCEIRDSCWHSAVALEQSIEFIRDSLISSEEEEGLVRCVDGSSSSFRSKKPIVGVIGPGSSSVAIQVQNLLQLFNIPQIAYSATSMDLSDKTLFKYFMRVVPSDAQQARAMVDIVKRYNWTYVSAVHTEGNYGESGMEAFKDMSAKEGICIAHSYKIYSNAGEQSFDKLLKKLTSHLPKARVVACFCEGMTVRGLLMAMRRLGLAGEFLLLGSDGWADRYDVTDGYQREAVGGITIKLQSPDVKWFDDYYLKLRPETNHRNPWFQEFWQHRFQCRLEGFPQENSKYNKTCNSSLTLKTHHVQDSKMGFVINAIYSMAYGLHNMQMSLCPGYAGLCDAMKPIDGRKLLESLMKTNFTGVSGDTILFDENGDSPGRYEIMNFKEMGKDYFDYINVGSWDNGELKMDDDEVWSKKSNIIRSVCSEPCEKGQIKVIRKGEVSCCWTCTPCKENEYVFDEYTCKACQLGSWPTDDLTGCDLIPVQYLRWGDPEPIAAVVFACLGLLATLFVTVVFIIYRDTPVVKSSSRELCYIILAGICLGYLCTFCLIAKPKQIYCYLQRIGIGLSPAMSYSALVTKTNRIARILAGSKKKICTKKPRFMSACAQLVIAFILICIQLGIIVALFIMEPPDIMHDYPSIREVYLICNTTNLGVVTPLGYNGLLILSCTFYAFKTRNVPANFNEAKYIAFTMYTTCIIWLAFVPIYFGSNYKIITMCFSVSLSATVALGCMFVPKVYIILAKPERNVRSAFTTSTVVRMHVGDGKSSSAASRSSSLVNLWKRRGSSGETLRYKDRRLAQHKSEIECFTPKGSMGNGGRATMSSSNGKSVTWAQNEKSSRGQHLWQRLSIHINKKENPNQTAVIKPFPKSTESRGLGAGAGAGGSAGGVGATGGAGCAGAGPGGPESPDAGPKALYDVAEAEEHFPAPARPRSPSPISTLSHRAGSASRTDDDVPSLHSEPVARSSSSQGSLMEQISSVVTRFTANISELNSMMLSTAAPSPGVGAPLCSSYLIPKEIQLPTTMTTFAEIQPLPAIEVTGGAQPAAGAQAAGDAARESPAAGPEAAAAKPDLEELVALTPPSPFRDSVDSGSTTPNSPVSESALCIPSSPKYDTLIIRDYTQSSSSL

[3] = Cmax in Sprague-Dawley rat at 10 mg/kg, po; assay type: ADME, organism-based; set-up: dose 10 mg/kg, route oral; details: in vivo
Procedure, shortened: (§1)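 Male Sprague-Dawley rats, 3 per cohort; 2 mg/kg iv or 2 and 10 mg/kg oral gavage. Vehicle 40% hydroxypropyl-βCD:50 mM potassium phosphate pH 6.0 (50:50), 0.5 mg/mL nominal, filtered. Jugular-cannula blood predose and 5 min to 24 h. K2-EDTA plasma, methanol precipitation with internal standard, LC/MS/MS (LLOQ 2.5 ng/mL). Noncompartmental analysis.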

[4] = Volume of distribution in Sprague-Dawley rat at 2 mg/kg, iv; assay type: ADME, organism-based; set-up: dose 2 mg/kg, route intravenous; details: in vivo; procedure, shortened: as §1
[5] = Oral bioavailability in rhesus monkey at 1 mg/kg; assay type: ADME, organism-based, Macaca mulatta; details: in vivo
Procedure, shortened: (§2)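 Male Rhesus monkeys, 3 per cohort; 1 mg/kg iv or oral gavage. Vehicle 40% hydroxypropyl-βCD:50 mM potassium phosphate pH 6.0 (50:50), 0.5 mg/mL nominal, filtered. Femoral vein blood predose and 5 min to 24 h. K3EDTA plasma, protein precipitation with internal standard, LC/MS/MS (LLOQ 2.5 ng/mL). Noncompartmental PK parameters.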

[6] = Half life in rhesus monkey at 1 mg/kg, po; assay type: ADME, organism-based, Macaca mulatta; set-up: dose 1 mg/kg, route oral; details: in vivo; procedure, shortened: as §2
[7] = AUC (0 to t) in rhesus monkey at 1 mg/kg, iv; assay type: ADME, organism-based, Macaca mulatta; set-up: dose 1 mg/kg, route intravenous; details: plasma; procedure, shortened: as §2
[8] = target: Kappa-type opioid receptor (Homo sapiens) (UniProt P41145); experiment: Inhibition of kappa opioid receptor at 10 uM
Sequence of Kappa-type opioid receptor (Homo sapiens) (P41145 whole entry): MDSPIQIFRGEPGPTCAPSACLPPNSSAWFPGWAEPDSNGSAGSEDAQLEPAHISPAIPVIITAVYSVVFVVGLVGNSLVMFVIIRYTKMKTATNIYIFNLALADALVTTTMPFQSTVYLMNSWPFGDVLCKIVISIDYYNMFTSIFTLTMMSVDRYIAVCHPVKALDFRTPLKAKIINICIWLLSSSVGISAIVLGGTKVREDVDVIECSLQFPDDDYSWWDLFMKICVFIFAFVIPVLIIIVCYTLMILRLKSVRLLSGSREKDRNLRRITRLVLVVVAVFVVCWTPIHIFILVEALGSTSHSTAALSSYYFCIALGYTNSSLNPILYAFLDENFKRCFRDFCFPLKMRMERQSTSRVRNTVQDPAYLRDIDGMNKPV

[9] = AUC (0 to t) in Sprague-Dawley rat at 2 mg/kg, iv; assay type: ADME, organism-based; set-up: dose 2 mg/kg, route intravenous; details: plasma; procedure, shortened: as §1
Rattus norvegicus [10] = experiment: Ex vivo receptor occupancy of mGluR5 receptor in Sprague-Dawley rat brain at 3 mg/kg, ip after 30 mins; assay type: functional; details: route intraperitoneal
Procedure, shortened: (§3)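 Male Sprague-Dawley rats (n = 4) dosed 3 mg/kg ip in 45% HPβCD. At set times postdose, iv tail-vein 3H-mPEPy tracer; decapitated 2 min later. Striatum and cerebellum sections imaged 12 h on β-imager. %RO derived from striatum:cerebellum signal ratio relative to vehicle animals; mean ± SEM.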

[11] = Cmax in rhesus monkey at 1 mg/kg, po; assay type: ADME, organism-based, Macaca mulatta; set-up: dose 1 mg/kg, route oral; details: in vivo; procedure, shortened: as §2
[12] = Oral bioavailability in Sprague-Dawley rat at 2 mg/kg; assay type: ADME, organism-based; details: in vivo; procedure, shortened: as §1
Rhesus monkey = experiment: Cmax in rhesus monkey at 1 mg/kg, iv; assay type: ADME, organism-based, Macaca mulatta; set-up: dose 1 mg/kg, route intravenous; details: in vivo; procedure, shortened: as §2
Rattus norvegicus [13] = experiment: (§4) Half life in Sprague-Dawley rat at 2 mg/kg, iv; assay type: ADME, organism-based; set-up: dose 2 mg/kg, route intravenous; details: in vivo; procedure, shortened: as §1
[14] = as §4; assay type: ADME, organism-based; set-up: dose 2 mg/kg, route intravenous; details: Sprague-Dawley, in vivo; procedure, shortened: as §1
[15] = AUC (0 to t) in Sprague-Dawley rat at 2 mg/kg, po; assay type: ADME, organism-based; set-up: dose 2 mg/kg, route oral; details: plasma; procedure, shortened: as §1
Plasma = experiment: Drug level in Sprague-Dawley rat plasma at 3 mg/kg, ip; assay type: ADME, organism-based; set-up: dose 3 mg/kg, route intraperitoneal; details: in vivo
Procedure, shortened: (§5)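 Male Sprague-Dawley rats (200-250 g, n = 4) given 3 mg/kg ip in 45% HPβCD. Trunk blood and brain taken at sacrifice. Brain homogenized at 40 mg/mL in 95:5 water:acetonitrile with 0.1% formic acid. Plasma or homogenate precipitated with acetonitrile, dried, reconstituted and measured by LC/MS/MS.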

[16] = Volume of distribution in rhesus monkey at 1 mg/kg, iv; assay type: ADME, organism-based, Macaca mulatta; set-up: dose 1 mg/kg, route intravenous; details: in vivo; procedure, shortened: as §2
[17] = target: Metabotropic glutamate receptor 5 (Rattus norvegicus, UniProt P31424); experiment: Displacement of [3H]-MPEP from mGluR5 in rat cortical membranes; assay type: cell membranes, Membrane
Sequence of Metabotropic glutamate receptor 5 (Rattus norvegicus, UniProt P31424) (P31424 whole entry): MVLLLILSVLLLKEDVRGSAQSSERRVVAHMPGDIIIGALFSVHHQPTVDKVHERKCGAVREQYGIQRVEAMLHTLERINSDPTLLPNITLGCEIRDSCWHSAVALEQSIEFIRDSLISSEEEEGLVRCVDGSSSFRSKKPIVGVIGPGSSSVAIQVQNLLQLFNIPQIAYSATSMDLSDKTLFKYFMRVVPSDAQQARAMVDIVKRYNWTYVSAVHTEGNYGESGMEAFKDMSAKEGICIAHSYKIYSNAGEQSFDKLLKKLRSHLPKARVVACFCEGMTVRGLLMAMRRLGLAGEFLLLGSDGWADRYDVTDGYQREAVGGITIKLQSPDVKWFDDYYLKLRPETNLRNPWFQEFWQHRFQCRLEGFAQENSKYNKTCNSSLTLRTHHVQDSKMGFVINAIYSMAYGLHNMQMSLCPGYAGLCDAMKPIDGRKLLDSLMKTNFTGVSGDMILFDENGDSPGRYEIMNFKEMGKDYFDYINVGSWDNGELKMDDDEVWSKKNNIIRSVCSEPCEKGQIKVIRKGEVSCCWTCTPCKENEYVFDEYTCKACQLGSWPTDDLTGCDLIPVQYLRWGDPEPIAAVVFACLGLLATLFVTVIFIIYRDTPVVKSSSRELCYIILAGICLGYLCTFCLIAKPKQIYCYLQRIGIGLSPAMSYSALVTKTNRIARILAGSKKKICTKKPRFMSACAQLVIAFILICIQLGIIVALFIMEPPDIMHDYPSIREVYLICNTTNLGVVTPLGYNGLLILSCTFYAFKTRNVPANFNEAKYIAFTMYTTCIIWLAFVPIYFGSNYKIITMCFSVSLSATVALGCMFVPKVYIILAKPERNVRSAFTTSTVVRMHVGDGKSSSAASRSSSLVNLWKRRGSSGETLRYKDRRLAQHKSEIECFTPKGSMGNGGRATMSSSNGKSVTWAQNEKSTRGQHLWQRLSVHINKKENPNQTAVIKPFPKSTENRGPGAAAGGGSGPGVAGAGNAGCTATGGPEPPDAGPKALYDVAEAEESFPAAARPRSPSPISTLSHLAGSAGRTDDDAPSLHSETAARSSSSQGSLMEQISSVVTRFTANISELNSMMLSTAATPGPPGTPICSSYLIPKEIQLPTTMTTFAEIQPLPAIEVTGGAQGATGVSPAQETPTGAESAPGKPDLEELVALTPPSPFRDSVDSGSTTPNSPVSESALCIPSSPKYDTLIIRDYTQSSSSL
Procedure, shortened: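 Competition binding against [3H]-MPEP on rat cortical membranes, run in duplicate. Nonspecific binding defined with a 200-fold excess of reference modulator. Incubated 120 min at 4 °C in 0.1 mL, filtered on PEI-presoaked GF-C filters, washed with cold 50 mM Tris-HCl pH 7.4, scintillation counted. Ki reported as mean of two determinations; MPEP used as control.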

Rattus norvegicus [18] = experiment: Ex vivo receptor occupancy of mGluR5 receptor in ip dosed Sprague-Dawley rat brain after 60 mins; assay type: functional; details: 1 h
Procedure, shortened: (§6)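 Male Sprague-Dawley rats (200-250 g, n = 4) dosed ip or po at 0.3, 1, 3, 10, 30 mg/kg in 45% HPβCD. After 60 min, iv 3H-mPEPy tracer; killed 2 min later. Striatal versus cerebellar radioactivity on β-imager gives %RO against vehicle. Dose-occupancy curves fitted.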

[19] = Half life in rhesus monkey at 1 mg/kg, iv; assay type: ADME, organism-based, Macaca mulatta; set-up: dose 1 mg/kg, route intravenous; details: in vivo; procedure, shortened: as §2
[20] = Half life in Sprague-Dawley rat at 2 mg/kg, po; assay type: ADME, organism-based; set-up: dose 2 mg/kg, route oral; details: in vivo; procedure, shortened: as §1
Rattus norvegicus [21] = experiment: Ex vivo receptor occupancy of mGluR5 receptor in Sprague-Dawley rat brain at 3 mg/kg, ip after 2 hrs; assay type: functional; details: route intraperitoneal; procedure, shortened: as §3
[22] = Clearance in rhesus monkey at 1 mg/kg, iv; assay type: ADME, organism-based, Macaca mulatta; set-up: dose 1 mg/kg, route intravenous; details: in vivo; procedure, shortened: as §2
[23] = Half life in Sprague-Dawley rat at 10 mg/kg, po; assay type: ADME, organism-based; set-up: dose 10 mg/kg, route oral; details: in vivo; procedure, shortened: as §1
[24] = Oral bioavailability in Sprague-Dawley rat at 10 mg/kg; assay type: ADME, organism-based; details: in vivo; procedure, shortened: as §1
[25] = AUC (0 to t) in rhesus monkey at 1 mg/kg, po; assay type: ADME, organism-based, Macaca mulatta; set-up: dose 1 mg/kg, route oral; details: plasma; procedure, shortened: as §2
[26] = Clearance in Sprague-Dawley rat at 2 mg/kg, iv; assay type: ADME, organism-based; set-up: dose 2 mg/kg, route intravenous; details: in vivo; procedure, shortened: as §1
[27] = Cmax in Sprague-Dawley rat at 2 mg/kg, po; assay type: ADME, organism-based; set-up: dose 2 mg/kg, route oral; details: in vivo; procedure, shortened: as §1
Rattus norvegicus [28] = experiment: Ex vivo receptor occupancy of mGluR5 receptor in Sprague-Dawley rat brain at 3 mg/kg, ip after 24 hrs; assay type: functional, organism-based; set-up: dose 3 mg/kg; procedure, shortened: as §3
[29] = Cmax in Sprague-Dawley rat at 2 mg/kg, iv; assay type: ADME, organism-based; set-up: dose 2 mg/kg, route intravenous; details: in vivo; procedure, shortened: as §1
Rattus norvegicus [30] = experiment: Ex vivo receptor occupancy of mGluR5 receptor in Sprague-Dawley rat brain at 3 mg/kg, ip after 60 mins; assay type: functional; details: route intraperitoneal; procedure, shortened: as §3
[31] = AUC (0 to t) in Sprague-Dawley rat at 10 mg/kg, po; assay type: ADME, organism-based; set-up: dose 10 mg/kg, route oral; details: plasma; procedure, shortened: as §1
Brain = experiment: Drug level in Sprague-Dawley rat brain at 3 mg/kg, ip; assay type: ADME, organism-based; set-up: dose 3 mg/kg, route intraperitoneal; details: in vivo, read-out: Drug uptake; procedure, shortened: as §5
Rattus norvegicus [32] = experiment: Ex vivo receptor occupancy of mGluR5 receptor in po dosed Sprague-Dawley rat brain after 60 mins; assay type: functional; details: 1 h; procedure, shortened: as §6

SMILES: c1ccc(-c2nc3c(o2)CCN(C2CCNCC2)C3)nc1
inhibition [1]: 0%

SMILES: N#Cc1cccnc1N1CCc2nc(-c3ccccc3)oc2C1
inhibition [1]: 79%

SMILES: N#Cc1cccc(N2CC3N=C(c4ccccn4)OC3C2)c1 (stereo not drawn)
IC50 [2]: 0.219 µM

SMILES: N#Cc1cccc(S(=O)(=O)N2CCc3nc(-c4ccccn4)oc3C2)c1
inhibition [1]: 14%

SMILES: N#Cc1cccc(N2CCc3nc(C4CCCCN4)oc3C2)c1 (racemic)
inhibition [1]: 79%

SMILES: N#Cc1cccc(CN2CCc3nc(-c4ccccn4)oc3C2)c1
inhibition [1]: 55%

SMILES: c1ccc(N2CCc3oc(-c4ccccn4)nc3C2)cc1
IC50 [2]: 0.33 µM

SMILES: c1ccc(-c2nc3c(o2)CCN(C2CCCCC2)C3)nc1
inhibition [1]: 0%

SMILES: N#Cc1cccnc1N1CCc2oc(-c3ccccc3)nc2C1
IC50 [2]: 1.2 µM

SMILES: N#Cc1cc(F)cc(N2CCc3nc(-c4ccccn4)sc3C2)c1
inhibition [1]: 52%

SMILES: N#Cc1cccc(C(=O)N2CCc3nc(-c4ccccn4)oc3C2)c1
IC50 [2]: 2.6 µM

SMILES: N#Cc1cccc(N2CCc3nc(-c4ccccn4)oc3C2)c1
IC50 [2]: 0.29 µM

Now from value to molecule, other results behind:

inhibition [1]: 79%
SMILES: N#Cc1cccc(N2CCc3nc(C4CCCCC4)oc3C2)c1

inhibition [1]: 14%
SMILES: N#Cc1cccc(N2CCc3nc(-c4cccnc4)oc3C2)c1

IC50 [2]: 0.054 µM
SMILES: N#Cc1cc(F)cc(N2CCc3nc(-c4ccccn4)oc3C2)c1

inhibition [1]: 6%
SMILES: CC(C)c1nc2c(o1)CN(c1cccc(C#N)c1)CC2

IC50 [2]: 0.346 µM
SMILES: N#Cc1cc(F)cc(N2CCn3nc(-c4ccccn4)nc3C2)c1

IC50 [2]: 0.64 µM
SMILES: N#Cc1cccnc1N1CCc2nc(-c3ccccn3)oc2C1

Cmax [3]: 2730 nM | Vd [4]: 2.38 L/kg | bioavailability [5]: 10% | half-life [6]: 37.8 min | AUC(0-t) [7]: 3.06 µM·h | inhibition [8]: 77% | AUC(0-t) [9]: 2.26 µM·h | Cmax [11]: 210 nM | bioavailability [12]: 31% | Cmax (Rhesus monkey): 5080 nM | Drug uptake (Rattus norvegicus [13]): 1096 nM | half-life [14]: 37.2 min | AUC(0-t) [15]: 0.7 µM·h | concentration (Plasma): 1430 nM | Vd [16]: 0.95 L/kg | Ki [17]: 0.017 µM | half-life [19]: 40.2 min | IC50 [2]: 0.016 µM | half-life [20]: 46.2 min | clearance [22]: 16.3 mL/min/kg | half-life [23]: 54.6 min | bioavailability [24]: 30% | AUC(0-t) [25]: 0.28 µM·h | clearance [26]: 46.5 mL/min/kg | Cmax [27]: 620 nM | Cmax [29]: 5250 nM | AUC(0-t) [31]: 3.36 µM·h
SMILES: N#Cc1cc(F)cc(N2CCCc3oc(-c4ccccn4)nc3C2)c1
Activity (Rattus norvegicus [10]): 85% | ED50 (Rattus norvegicus [18]): 0.9 mg/kg | Activity (Rattus norvegicus [21]): 55% | Activity (Rattus norvegicus [28]): inactive | Activity (Rattus norvegicus [30]): 82%

IC50 [2]: 0.153 µM
SMILES: N#Cc1cc(F)cc(N2CCn3cc(-c4ccccn4)nc3C2)c1

inhibition [1]: 7%
SMILES: Cc1nc2c(o1)CCN(c1ncccc1C#N)C2

concentration (Brain): 1290 nM | Ki [17]: 0.017 µM | IC50 [2]: 0.028 µM
SMILES: N#Cc1cc(F)cc(N2CCc3oc(-c4ccccn4)nc3C2)c1
ED50 (Rattus norvegicus [32]): > 30 mg/kg | Activity (Rattus norvegicus [30]): 45%

IC50 [2]: 0.11 µM
SMILES: N#Cc1cccnc1N1CCc2oc(-c3ccccn3)nc2C1

inhibition [1]: 34%
SMILES: N#Cc1cc(F)cc(N2CCc3nc(-c4ccccn4)[nH]c3C2)c1

IC50 [2]: 0.06 µM
SMILES: N#Cc1cccc(N2CCc3oc(-c4ccccn4)nc3C2)c1

inhibition [1]: 11%
SMILES: COC(=O)N1CCc2oc(-c3ccccn3)nc2C1

inhibition [1]: 0%
SMILES: CC(C)N1CCc2oc(-c3ccccn3)nc2C1

inhibition [1]: 30%
SMILES: N#Cc1cccc(N2CCc3oc(-c4ccncc4)nc3C2)c1
